# The source made the active and inactive calls. The calls are words filed in the database; no cut-off is given here.
# Key:
# [1] = biological target: T1, Protein cereblon/Indoleamine 2,3-dioxygenase 1 (Homo sapiens, UniProt P14902+Q96SW2); assay: (§1) PROTAC activity at CRBN/N-terminal HiBiT-tagged IDO1 (unknown origin) transfected in human U87 cells assessed as induction of IDO1 degradation pretreated with IFN-gamma for 24 hrs followed by compound addition and measured after 24 hrs by Nano-Glo HiBiT assay; type: cell-based
# Summary of the method: (§2)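 U87 cells carrying HiBiT knocked in by CRISPR/Cas9 at the IDO1 N-terminus, treated for 24 h. Degradation read as loss of luminescence. DC50 fitted from the lowest concentration up to maximal degradation, excluding hook-effect points; triplicate mean ± SD.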
# Target sequence in this assay (P14902 whole entry): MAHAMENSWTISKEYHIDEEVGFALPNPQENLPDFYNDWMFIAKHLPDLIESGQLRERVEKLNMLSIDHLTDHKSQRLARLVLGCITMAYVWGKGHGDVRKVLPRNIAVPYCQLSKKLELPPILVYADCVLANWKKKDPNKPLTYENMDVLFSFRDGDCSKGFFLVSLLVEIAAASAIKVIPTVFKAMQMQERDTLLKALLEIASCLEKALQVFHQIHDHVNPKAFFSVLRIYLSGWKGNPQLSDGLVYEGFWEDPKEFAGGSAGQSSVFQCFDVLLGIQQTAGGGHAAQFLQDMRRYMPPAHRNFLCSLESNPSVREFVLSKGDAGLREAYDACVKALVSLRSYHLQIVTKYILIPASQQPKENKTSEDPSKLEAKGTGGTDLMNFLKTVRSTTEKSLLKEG
# Target sequence in this assay (Q96SW2 whole entry): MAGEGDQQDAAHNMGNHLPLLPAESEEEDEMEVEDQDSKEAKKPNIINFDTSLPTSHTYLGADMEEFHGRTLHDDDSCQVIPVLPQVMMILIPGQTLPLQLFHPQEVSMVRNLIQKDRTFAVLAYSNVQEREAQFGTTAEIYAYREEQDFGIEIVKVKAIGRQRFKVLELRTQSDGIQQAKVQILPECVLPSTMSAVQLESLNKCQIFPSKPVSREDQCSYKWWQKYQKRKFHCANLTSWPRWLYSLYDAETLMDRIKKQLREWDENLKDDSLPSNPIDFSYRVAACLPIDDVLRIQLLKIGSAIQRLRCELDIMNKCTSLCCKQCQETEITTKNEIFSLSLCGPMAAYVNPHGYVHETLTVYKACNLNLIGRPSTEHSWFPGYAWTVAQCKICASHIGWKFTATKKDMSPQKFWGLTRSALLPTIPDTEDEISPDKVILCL
# [2] = biological target: T1, Protein cereblon/Indoleamine 2,3-dioxygenase 1; assay: as §1, with “degradation by measuring maximum efficacy” for “degradation”, “assay relative to control” for “assay”; type: cell-based; summary of the method: as §2
# Target sequence in this assay (P14902 whole entry, looked up): as the sequence (P14902 whole entry) above
# Target sequence in this assay (Q96SW2 whole entry, looked up): as the sequence (Q96SW2 whole entry) above
# [3] = biological target: T1, Protein cereblon/Indoleamine 2,3-dioxygenase 1; assay: PROTAC activity at CRBN/IDO1 in human U87 cells assessed as induction of IDO1 degradation by measuring remaining activity at 0.3 uM pretreated with IFN-gamma for 24 hrs followed by compound addition and measured after 24 hrs by Western blotting analysis (reference value: 100%); type: cell-based
# Summary of the method: (§3)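 U87 cells given an extended dose range of PROTAC for 24 h, then Western blot for IDO1. IFNγ-induced IDO1 levels normalised to untreated samples. n = 3 independent experiments; mean ± SEM.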
# Target sequence in this assay (P14902 whole entry, looked up): as the sequence (P14902 whole entry) above
# Target sequence in this assay (Q96SW2 whole entry, looked up): as the sequence (Q96SW2 whole entry) above
# Kelly [4] = assay: Downregulation of ADO protein level in human Kelly cells at 1 uM incubated for 24 hrs by proteomics analysis; type: functional, cell-based
# Kelly [5] = assay: Downregulation of CDK8 protein level in human Kelly cells at 1 uM incubated for 24 hrs by proteomics analysis; type: functional, cell-based
# [6] = biological target: Indoleamine 2,3-dioxygenase 1 (Homo sapiens) (UniProt P14902); assay: Binding affinity to 6His-tagged recombinant IDO1 (unknown origin) assessed as binary complex formation by measuring half life by Biolayer Interferometry assay
# Chain of Indoleamine 2,3-dioxygenase 1 (Homo sapiens) (P14902 whole entry, looked up): as the sequence (P14902 whole entry) above
# Kelly [7] = assay: Downregulation of SALL4 protein level in human Kelly cells at 1 uM incubated for 24 hrs by proteomics analysis; type: functional, cell-based
# [8] = biological target: T1, Protein cereblon/Indoleamine 2,3-dioxygenase 1; assay: PROTAC activity at CRBN/IDO1 in human U87 cells assessed as induction of IDO1 degradation by measuring remaining activity at 3 uM pretreated with IFN-gamma for 24 hrs followed by compound addition and measured after 24 hrs by Western blotting analysis (reference value: 100%); type: cell-based; summary of the method: as §3
# Target sequence in this assay (P14902 whole entry, looked up): as the sequence (P14902 whole entry) above
# Target sequence in this assay (Q96SW2 whole entry, looked up): as the sequence (Q96SW2 whole entry) above
# [9] = biological target: T1, Protein cereblon/Indoleamine 2,3-dioxygenase 1; assay: PROTAC activity at CRBN/IDO1 in human U87 cells assessed as induction of IDO1 degradation by measuring remaining activity at 0.001 uM pretreated with IFN-gamma for 24 hrs followed by compound addition and measured after 24 hrs by Western blotting analysis (reference value: 100%); type: cell-based; summary of the method: as §3
# Target sequence in this assay (P14902 whole entry, looked up): as the sequence (P14902 whole entry) above
# Target sequence in this assay (Q96SW2 whole entry, looked up): as the sequence (Q96SW2 whole entry) above
# Kelly [10] = assay: Downregulation of EPHX2 protein level in human Kelly cells at 1 uM incubated for 24 hrs by proteomics analysis; type: functional, cell-based
# [11] = biological target: T1, Protein cereblon/Indoleamine 2,3-dioxygenase 1; assay: PROTAC activity at CRBN/IDO1 in human U87 cells assessed as induction of IDO1 degradation by measuring remaining activity at 0.1 uM pretreated with IFN-gamma for 24 hrs followed by compound addition and measured after 24 hrs by Western blotting analysis (reference value: 100%); type: cell-based; summary of the method: as §3
# Target sequence in this assay (P14902 whole entry, looked up): as the sequence (P14902 whole entry) above
# Target sequence in this assay (Q96SW2 whole entry, looked up): as the sequence (Q96SW2 whole entry) above
# [12] = biological target: T1, Protein cereblon/Indoleamine 2,3-dioxygenase 1; assay: PROTAC activity at CRBN/IDO1 in human U87 cells assessed as induction of IDO1 degradation by measuring remaining activity at 0.03 uM pretreated with IFN-gamma for 24 hrs followed by compound addition and measured after 24 hrs by Western blotting analysis (reference value: 100%); type: cell-based; summary of the method: as §3
# Target sequence in this assay (P14902 whole entry, looked up): as the sequence (P14902 whole entry) above
# Target sequence in this assay (Q96SW2 whole entry, looked up): as the sequence (Q96SW2 whole entry) above
# [13] = biological target: T1, Protein cereblon/Indoleamine 2,3-dioxygenase 1; assay: PROTAC activity at CRBN/IDO1 in human U87 cells assessed as induction of IDO1 degradation by measuring maximum efficacy at 300 nM pretreated with IFN-gamma for 24 hrs followed by compound addition and measured after 24 hrs by Western blotting analysis relative to control; type: cell-based
# Summary of the method: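 IDO1 in U87 cells induced with 50 ng/mL human IFN-γ, then compound given across an extended dose range for 24 h. IDO1 and GAPDH read by Western blot; IDO1 levels normalized to untreated; DC50 from n = 3 independent experiments.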
# [14] = biological target: T1, Protein cereblon/Indoleamine 2,3-dioxygenase 1; assay: PROTAC activity at CRBN/IDO1 in human U87 cells assessed as induction of IDO1 degradation by measuring remaining activity at 1 uM pretreated with IFN-gamma for 24 hrs followed by compound addition and measured after 24 hrs by Western blotting analysis (reference value: 100%); type: cell-based; summary of the method: as §3
# [15] = biological target: T1, Protein cereblon/Indoleamine 2,3-dioxygenase 1; assay: PROTAC activity at CRBN/IDO1 in human U87 cells assessed as induction of IDO1 degradation by measuring remaining activity at 10 uM pretreated with IFN-gamma for 24 hrs followed by compound addition and measured after 24 hrs by Western blotting analysis (reference value: 100%); type: cell-based; summary of the method: as §3
# [16] = biological target: T1, Protein cereblon/Indoleamine 2,3-dioxygenase 1; assay: PROTAC activity at CRBN/IDO1 in human U87 cells assessed as induction of IDO1 degradation by measuring remaining activity at 0.01 uM pretreated with IFN-gamma for 24 hrs followed by compound addition and measured after 24 hrs by Western blotting analysis (reference value: 100%); type: cell-based; summary of the method: as §3
# [17] = biological target: T1, Protein cereblon/Indoleamine 2,3-dioxygenase 1; assay: PROTAC activity at CRBN/IDO1 in human U87 cells assessed as induction of IDO1 degradation by measuring remaining activity at 0.003 uM incubated for 24 hrs by Western blotting analysis (reference value: 100%); type: cell-based
# [18] = biological target: T1, Protein cereblon/Indoleamine 2,3-dioxygenase 1; assay: Binding affinity to CRBN/6His-tagged recombinant IDO1 (unknown origin) assessed as ternary complex formation by measuring half life by Biolayer Interferometry assay; type: protein assay
# U-87MG ATCC [19] = assay: Inhibition of kynurenine production in human U87 cells […] and measured after 24 hrs by Ehrlich's reagent based analysis; type: functional, cell-based; conditions: dose 0.001-10 µM
# Summary of the method: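 U87 cells plated, then 24 h later given compound with 50 ng/mL IFN-γ for a total of 24 h. Supernatant kynurenine measured with Ehrlich's reagent; cells without IFN-γ as control; mean ± SEM, Tukey's test.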
# U-87MG ATCC [20] = assay: Inhibition of kynurenine production in human U87 cells at 25 nM pretreated with IFN-gamma for 24 hrs followed by compound addition and measured after 24 hrs by Ehrlich's reagent based analysis; type: functional, cell-based
DC50 [1],Emax [2],SMILES,further results
0.02 µM,67%,C[C@@H](C(=O)Nc1cccc(OC2CCN(C(=O)CN3CCC(CN4CCN(c5ccc6c(c5)C(=O)N(C5CCC(=O)NC5=O)C6=O)CC4)CC3)CC2)c1)[C@H]1CC[C@@H](c2ccnc3ccc(F)cc32)CC1 (stereo not given in full),Activity [3]: 32%; Activity (Kelly [4]): Active; Activity (Kelly [5]): Active; T1/2 [6]: 53 s; Activity (Kelly [7]): Active; Activity [8]: 57%; Activity [9]: 93%; Activity (Kelly [10]): Active; Activity [11]: 47%; Activity [12]: 71%; Emax [13]: 68%; Activity [14]: 37%; Activity [15]: 93%; Activity [16]: 84%; Activity [17]: 88%; T1/2 [18]: 4.27 min; inhibition (U-87MG ATCC [19]): Dose-dependent-effect
> 10 µM,< 10%,C[C@@H](C(=O)Nc1ccc(Cl)c(OC2CCN(C(=O)CN3CCC(CN4CCN(c5cccc6c5C(=O)N(C5CCC(=O)NC5=O)C6=O)CC4)CC3)CC2)c1)[C@H]1CC[C@@H](c2ccnc3ccc(F)cc32)CC1 (stereo not given in full),
> 10 µM,< 10%,C[C@@H](C(=O)Nc1cccc(OC2CCN(C(=O)CN3CCN(c4ccc5c(c4)C(=O)N(C4CCC(=O)NC4=O)C5=O)CC3)CC2)c1)[C@H]1CC[C@@H](c2ccnc3ccc(F)cc32)CC1 (stereo not given in full),
> 10 µM,< 10%,C[C@@H](C(=O)Nc1ccc(OC2CCN(C(=O)CN3CCC(CN4CCN(c5cccc6c5C(=O)N(C5CCC(=O)NC5=O)C6=O)CC4)CC3)CC2)cc1)[C@H]1CC[C@@H](c2ccnc3ccc(F)cc32)CC1 (stereo not given in full),
> 10 µM,< 10%,C[C@@H](C(=O)Nc1cccc(OC2CCN(C(=O)CCN3CCN(c4ccc5c(c4)C(=O)N(C4CCC(=O)NC4=O)C5=O)CC3)CC2)c1)[C@H]1CC[C@@H](c2ccnc3ccc(F)cc32)CC1 (stereo not given in full),
0.34 µM,26%,C[C@@H](C(=O)Nc1ccc(OC2CCN(C(=O)CN3CCC(CN4CCN(c5ccc6c(c5)C(=O)N(C5CCC(=O)NC5=O)C6=O)CC4)CC3)CC2)cc1)[C@H]1CC[C@@H](c2ccnc3ccc(F)cc32)CC1 (stereo not given in full),
0.008 µM,48%,C[C@@H](C(=O)Nc1ccc(Cl)c(OC2CCN(C(=O)CN3CCC(CN4CCN(c5ccc6c(c5)C(=O)N(C5CCC(=O)NC5=O)C6=O)CC4)CC3)CC2)c1)[C@H]1CC[C@@H](c2ccnc3ccc(F)cc32)CC1 (stereo not given in full),
0.034 µM,21%,C[C@@H](C(=O)Nc1ccc(OC2CCN(C(=O)CN3CCC(N4CCN(c5ccc6c(c5)C(=O)N(C5CCC(=O)NC5=O)C6=O)CC4)CC3)CC2)cc1)[C@H]1CC[C@@H](c2ccnc3ccc(F)cc32)CC1 (stereo not given in full),

# More lines, now with the values behind:
SMILES,DC50 [1],Emax [2],further results
C[C@@H](C(=O)Nc1ccc(Cl)c(OC2CCN(C(=O)CCOCCOCCNc3cccc4c3C(=O)N(C3CCC(=O)NC3=O)C4=O)CC2)c1)[C@H]1CC[C@@H](c2ccnc3ccc(F)cc32)CC1 (stereo not given in full),> 10 µM,< 10%,
C[C@@H](C(=O)Nc1ccc(OC2CCN(C(=O)CCOCCOCCNc3ccc4c(c3)C(=O)N(C3CCC(=O)NC3=O)C4=O)CC2)cc1)[C@H]1CC[C@@H](c2ccnc3ccc(F)cc32)CC1 (stereo not given in full),> 10 µM,< 10%,
C[C@@H](C(=O)Nc1ccc(Cl)c(OC2CCN(C(=O)CN3CCC(N4CCN(c5ccc6c(c5)C(=O)N(C5CCC(=O)NC5=O)C6=O)CC4)CC3)CC2)c1)[C@H]1CC[C@@H](c2ccnc3ccc(F)cc32)CC1 (stereo not given in full),0.007 µM,51%,
C[C@@H](C(=O)Nc1ccc(Cl)c(OC2CCN(C(=O)CCOCCN3CCN(c4cccc5c4C(=O)N(C4CCC(=O)NC4=O)C5=O)CC3)CC2)c1)[C@H]1CC[C@@H](c2ccnc3ccc(F)cc32)CC1 (stereo not given in full),> 10 µM,< 10%,
C[C@@H](C(=O)Nc1ccc(OC2CCN(C(=O)CCOCCN3CCN(c4ccc5c(c4)C(=O)N(C4CCC(=O)NC4=O)C5=O)CC3)CC2)cc1)[C@H]1CC[C@@H](c2ccnc3ccc(F)cc32)CC1 (stereo not given in full),> 10 µM,< 10%,
C[C@@H](C(=O)Nc1ccc(Cl)cc1)[C@H]1CC[C@@H](c2ccnc3ccc(F)cc32)CC1,,,inhibition (U-87MG ATCC [20]): Active
C[C@@H](C(=O)Nc1ccc(OC2CCN(C(=O)CCOCCN3CCN(c4cccc5c4C(=O)N(C4CCC(=O)NC4=O)C5=O)CC3)CC2)cc1)[C@H]1CC[C@@H](c2ccnc3ccc(F)cc32)CC1 (stereo not given in full),> 10 µM,< 10%,
C[C@@H](C(=O)Nc1ccc(Cl)c(OC2CCN(C(=O)CCOCCN3CCN(c4ccc5c(c4)C(=O)N(C4CCC(=O)NC4=O)C5=O)CC3)CC2)c1)[C@H]1CC[C@@H](c2ccnc3ccc(F)cc32)CC1 (stereo not given in full),> 10 µM,< 10%,
C[C@@H](C(=O)Nc1ccc(Cl)c(OC2CCN(C(=O)CCOCCOCCNc3ccc4c(c3)C(=O)N(C3CCC(=O)NC3=O)C4=O)CC2)c1)[C@H]1CC[C@@H](c2ccnc3ccc(F)cc32)CC1 (stereo not given in full),> 10 µM,< 10%,

# — ChEMBL document CHEMBL6153131, “Rational Design and Optimization of a Potent IDO1 Proteolysis Targeting Chimera (PROTAC)” (J Med Chem, 2025)
